Test results taken from ChEMBL document CHEMBL1141019, “New cyclic tetrapeptides from Nonomuraea sp. TA-0426 that inhibit glycine transporter type 1 (GlyT1)” (Bioorg Med Chem Lett, 2008).
Residues, ends and D or L forms follow the SMILES beside them.

system: T98G; assay: Inhibition of [3H]glycine uptake in human T98G cells; type: functional, cell-based
Summary of the method: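 T98G cells (2 × 10⁴ cells/well) plated, held 24 h at 37 °C in humidified incubator; washed, then exposed at room temperature to 250 nM [³H]-glycine plus test sample for 15 min. Cells washed, lysed in 0.5 M NaOH, radioactivity read by scintillation counting. IC50 from nonlinear regression curve fit; means of two experiments.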

IC50	SMILES
21.2 nM	CC[C@H](C)[C@@H]1NC(=O)[C@H](Cc2ccccc2)NC(=O)[C@H]([C@@H](C)CC)NC(=O)[C@H]([C@@H](C)CC)NC1=O (cyclo(FIII))
3.5 nM	CC[C@H](C)[C@@H]1NC(=O)[C@H](Cc2ccccc2)NC(=O)[C@H]([C@H](C)[C@@H](C)O)NC(=O)[C@H]([C@@H](C)CC)NC1=O
71.8 nM	CC[C@H](C)[C@@H]1NC(=O)[C@H](Cc2cn(OC)c3ccccc23)NC(=O)[C@H](CCCCC(C)=O)NC(=O)[C@H]2CCCCN2C1=O
5.5 nM	CC[C@H](C)[C@@H]1NC(=O)[C@H](Cc2ccccc2)NC(=O)[C@H]([C@H](C)[C@@H](C)O)NC(=O)[C@H](C(C)C)NC1=O
16400 nM	CC[C@H](C)[C@H](N)C(=O)N[C@H](C(=O)N[C@H](C(=O)N[C@@H](Cc1ccccc1)C(=O)O)[C@@H](C)CC)[C@@H](C)CC (H-IIIF-OH)
655 nM	CC[C@H](C)[C@@H]1NC(=O)[C@H](Cc2ccccc2)NC(=O)[C@H]([C@@H](C)CC)NC(=O)[C@H]([C@@H](C)CC)NC(=O)[C@H]([C@@H](C)CC)NC1=O (cyclo(FIIII))
12.5 nM	CC[C@H](C)[C@@H]1NC(=O)[C@H](Cc2ccccc2)NC(=O)[C@H]([C@H](CS(=O)(=O)O)C(C)=O)NC(=O)[C@H]([C@@H](C)CC)NC1=O
1680 nM	CC[C@H](C)[C@@H]1NC(=O)[C@H](Cc2ccccc2)NC(=O)[C@H]([C@@H](C)CC)NC(=O)[C@H]([C@@H](C)CC)NC(=O)[C@H]([C@@H](C)CC)NC(=O)[C@H]([C@@H](C)CC)NC1=O (cyclo(FIIIII))
4.8 nM	CN(CC[C@@H](Oc1ccc(-c2ccccc2)cc1)c1ccc(F)cc1)CC(=O)O
4 nM	CC(C)[C@@H]1NC(=O)[C@H](Cc2ccccc2)NC(=O)[C@H]([C@H](C)[C@@H](C)O)NC(=O)[C@H](C(C)C)NC1=O
5 nM	CC[C@H](C)[C@@H]1NC(=O)[C@H](C(C)C)NC(=O)[C@H](Cc2ccccc2)NC(=O)[C@H]([C@H](C)[C@@H](C)O)NC1=O
